{"source": "ChEMBL document CHEMBL1141692", "about": "“Benzimidazole-substituted (3-phenoxypropyl)amines as histamine H3 receptor ligands” (Bioorg Med Chem Lett, 2008)", "key": {"[1]": {"biological_target": "T1, Histamine H3 receptor (Homo sapiens, UniProt Q9Y5N1)", "T1 sequence (Q9Y5N1 whole entry)": "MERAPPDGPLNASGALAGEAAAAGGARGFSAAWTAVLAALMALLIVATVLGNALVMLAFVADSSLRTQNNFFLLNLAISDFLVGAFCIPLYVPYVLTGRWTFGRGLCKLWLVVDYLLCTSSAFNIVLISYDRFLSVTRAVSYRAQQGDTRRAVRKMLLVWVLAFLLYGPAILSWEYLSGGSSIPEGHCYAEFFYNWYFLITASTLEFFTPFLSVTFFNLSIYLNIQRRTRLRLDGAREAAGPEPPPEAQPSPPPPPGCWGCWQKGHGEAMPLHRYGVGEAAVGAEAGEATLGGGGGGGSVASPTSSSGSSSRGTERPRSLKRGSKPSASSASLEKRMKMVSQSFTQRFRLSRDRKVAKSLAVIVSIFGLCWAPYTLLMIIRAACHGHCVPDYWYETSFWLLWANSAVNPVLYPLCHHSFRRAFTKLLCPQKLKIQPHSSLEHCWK", "experiment": "Displacement of [3H]N-alpha-methylhistamine from human histamine H3 receptor expressed in HEK cells by scintillation counting", "assay_type": "cell-based, HEK293", "in_short": "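Membranes (P2 pellet) from rHu H3–HEK cells were incubated in 50 mM Tris–HCl, pH 7.4, with 1 nM [3H]N-α-methylhistamine (82 Ci/mmol). Compounds were tested at half-log steps over a five-log range. Nonspecific binding was defined with 10^-5 M thioperamide. Incubation ran 30 min at 30 °C, then mixtures were filtered on PEI-soaked GF/B filters, washed three times and counted. Ki was taken from nonlinear curve fits.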"}, "[2]": {"biological_target": "Voltage-gated inwardly rectifying potassium channel KCNH2 (Homo sapiens, UniProt Q12809)", "sequence (Q12809 whole entry)": "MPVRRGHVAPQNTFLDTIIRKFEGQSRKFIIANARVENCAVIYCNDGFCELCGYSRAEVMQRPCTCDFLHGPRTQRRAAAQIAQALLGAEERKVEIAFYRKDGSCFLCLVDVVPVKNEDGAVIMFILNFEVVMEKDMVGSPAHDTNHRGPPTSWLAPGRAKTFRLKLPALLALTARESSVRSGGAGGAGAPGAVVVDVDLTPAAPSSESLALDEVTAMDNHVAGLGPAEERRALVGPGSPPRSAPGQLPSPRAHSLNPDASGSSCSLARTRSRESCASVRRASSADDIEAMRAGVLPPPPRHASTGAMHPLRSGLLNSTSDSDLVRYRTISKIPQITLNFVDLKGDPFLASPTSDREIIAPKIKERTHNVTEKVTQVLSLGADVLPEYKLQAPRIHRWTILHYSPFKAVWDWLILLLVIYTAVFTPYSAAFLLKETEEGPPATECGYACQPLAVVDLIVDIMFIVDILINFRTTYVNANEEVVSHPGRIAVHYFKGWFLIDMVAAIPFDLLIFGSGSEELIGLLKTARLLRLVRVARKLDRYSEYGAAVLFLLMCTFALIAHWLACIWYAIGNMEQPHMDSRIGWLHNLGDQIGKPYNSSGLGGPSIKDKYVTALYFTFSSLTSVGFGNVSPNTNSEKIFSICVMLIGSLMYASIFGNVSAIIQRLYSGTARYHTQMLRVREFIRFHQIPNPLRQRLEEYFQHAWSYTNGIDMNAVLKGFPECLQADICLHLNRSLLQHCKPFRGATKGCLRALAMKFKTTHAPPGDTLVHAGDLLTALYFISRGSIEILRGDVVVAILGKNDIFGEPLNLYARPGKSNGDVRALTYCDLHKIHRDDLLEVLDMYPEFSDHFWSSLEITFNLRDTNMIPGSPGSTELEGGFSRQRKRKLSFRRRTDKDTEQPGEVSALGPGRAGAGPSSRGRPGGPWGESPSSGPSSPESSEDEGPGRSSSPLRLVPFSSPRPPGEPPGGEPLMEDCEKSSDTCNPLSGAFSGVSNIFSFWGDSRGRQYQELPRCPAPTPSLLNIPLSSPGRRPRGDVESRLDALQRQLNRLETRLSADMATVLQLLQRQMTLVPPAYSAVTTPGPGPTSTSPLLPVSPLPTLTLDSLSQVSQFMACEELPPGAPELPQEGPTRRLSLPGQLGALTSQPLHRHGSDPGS", "experiment": "Rubidium efflux through human ERG at 5 ug/mL pre-equilibrated for 30 mins by flame atomic absorbance spectroscopy"}, "[3]": {"biological_target": "Cytochrome P450 2D6 (Homo sapiens, UniProt P10635)", "sequence (P10635 whole entry)": "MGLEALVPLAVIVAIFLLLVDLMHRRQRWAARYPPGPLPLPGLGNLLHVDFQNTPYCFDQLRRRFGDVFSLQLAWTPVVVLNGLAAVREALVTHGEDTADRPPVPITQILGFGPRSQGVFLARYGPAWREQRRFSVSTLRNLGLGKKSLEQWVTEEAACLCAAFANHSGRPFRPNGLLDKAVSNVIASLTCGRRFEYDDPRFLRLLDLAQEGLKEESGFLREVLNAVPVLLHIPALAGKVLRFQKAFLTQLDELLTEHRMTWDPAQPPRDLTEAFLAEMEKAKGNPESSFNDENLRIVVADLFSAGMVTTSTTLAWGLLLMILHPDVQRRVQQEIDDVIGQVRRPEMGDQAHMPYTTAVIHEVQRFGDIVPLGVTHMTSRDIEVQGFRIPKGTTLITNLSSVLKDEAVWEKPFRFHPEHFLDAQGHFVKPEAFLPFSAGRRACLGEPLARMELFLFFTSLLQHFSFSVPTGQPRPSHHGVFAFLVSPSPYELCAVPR", "experiment": "Inhibition of CYP2D6 in human liver microsomes up to 30 uM by microtiter plate assay", "assay_type": "ADME, Microsome"}, "[4]": {"biological_target": "Cytochrome P450 3A4 (Homo sapiens, UniProt P08684)", "sequence (P08684 whole entry)": "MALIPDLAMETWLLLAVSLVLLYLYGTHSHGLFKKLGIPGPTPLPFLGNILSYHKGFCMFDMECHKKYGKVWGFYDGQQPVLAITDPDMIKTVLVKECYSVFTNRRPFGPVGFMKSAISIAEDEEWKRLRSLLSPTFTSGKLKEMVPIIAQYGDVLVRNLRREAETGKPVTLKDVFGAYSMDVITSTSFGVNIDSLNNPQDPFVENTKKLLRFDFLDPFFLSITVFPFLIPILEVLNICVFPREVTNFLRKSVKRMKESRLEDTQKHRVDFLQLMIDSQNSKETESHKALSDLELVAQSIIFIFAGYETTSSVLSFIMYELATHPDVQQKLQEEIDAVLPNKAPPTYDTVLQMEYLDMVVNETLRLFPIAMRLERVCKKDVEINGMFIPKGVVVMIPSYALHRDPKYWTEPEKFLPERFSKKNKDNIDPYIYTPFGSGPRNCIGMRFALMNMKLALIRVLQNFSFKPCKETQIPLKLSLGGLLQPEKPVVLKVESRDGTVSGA", "experiment": "Inhibition of CYP3A4 in human liver microsomes up to 30 uM by microtiter plate assay", "assay_type": "ADME, Microsome"}, "[5]": {"experiment": "AUC (0 to 6 hrs) in rat at 10 mg/kg, po", "assay_type": "ADME, organism-based", "design": "time < 6 hr, dose 10 mg/kg, route oral", "conditions": "plasma; call rule not given here", "in_short": "(§1)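 Oral dosing in rat at 10 mg/kg in methyl cellulose, n = 2, in a high-throughput PK assay. Plasma was sampled over 0–6 h time points to give AUC and Cmax.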"}, "[6]": {"experiment": "Cmax (0 to 6 hrs) in rat at 10 mg/kg, po", "assay_type": "ADME, organism-based", "design": "dose 10 mg/kg, route oral", "conditions": "in vivo", "in_short": "as §1"}, "[7]": {"biological_target": "Histamine H3 receptor (Mus musculus, UniProt P58406)", "sequence (P58406 whole entry)": "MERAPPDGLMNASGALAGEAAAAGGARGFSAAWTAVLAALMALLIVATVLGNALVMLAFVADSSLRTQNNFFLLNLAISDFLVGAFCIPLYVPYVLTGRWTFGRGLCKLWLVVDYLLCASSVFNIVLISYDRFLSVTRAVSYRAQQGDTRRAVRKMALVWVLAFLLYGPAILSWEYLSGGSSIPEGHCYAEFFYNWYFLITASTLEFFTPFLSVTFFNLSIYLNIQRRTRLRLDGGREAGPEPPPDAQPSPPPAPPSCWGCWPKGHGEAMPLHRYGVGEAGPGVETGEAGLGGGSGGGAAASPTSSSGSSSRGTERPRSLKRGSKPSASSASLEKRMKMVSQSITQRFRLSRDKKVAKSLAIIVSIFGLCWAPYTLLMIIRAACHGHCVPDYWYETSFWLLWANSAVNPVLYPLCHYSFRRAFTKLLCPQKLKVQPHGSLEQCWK", "experiment": "Binding affinity to mouse histamine H3 receptor"}, "[8]": {"biological_target": "T1, Histamine H3 receptor", "experiment": "Antagonist activity at human histamine H3 receptor expressed in HEK293 cells assessed as reversal of N-alpha-methylhistamine-induced inhibition of forskolin-stimulated cAMP formation", "assay_type": "functional, cell-based"}}}
{"compound": "OC1CCN(CCCOc2ccc(-n3c(-c4ccccn4)nc4cc(F)ccc43)cc2)CC1", "values": [{"measurement": "Ki", "setting": "[1]", "value": 1.8, "unit": "nM"}, {"measurement": "Rb efflux", "setting": "[2]", "value": 16, "unit": "%"}]}
{"compound": "Fc1ccc2c(c1)nc(-c1ccccn1)n2-c1ccc(OCCCN2Cc3cccc4cccc(c34)C2)cc1", "values": [{"measurement": "Ki", "setting": "[1]", "value": 713, "unit": "nM"}]}
{"compound": "Fc1ccc2c(c1)nc(-c1ccccn1)n2-c1ccc(OCCCN2CCCC2)cc1", "values": [{"measurement": "Ki", "setting": "[1]", "value": 1.2, "unit": "nM"}]}
{"compound": "Fc1ccc2c(c1)nc(-c1ccccn1)n2-c1ccc(OCCCN2CCCCCC2)cc1", "values": [{"measurement": "Ki", "setting": "[1]", "value": 5.3, "unit": "nM"}]}
{"compound": "Fc1ccc2c(c1)[nH]c(=S)n2-c1ccc(OCCCN2CCCCC2)cc1", "values": [{"measurement": "Ki", "setting": "[1]", "value": 8, "unit": "nM"}]}
{"compound": "Fc1ccc2c(c1)nc(-c1ccccn1)n2-c1ccc(OCCCN2CCCCC2)cc1", "values": [{"measurement": "Activity", "setting": "[3]", "value": "Not Active"}, {"measurement": "Activity", "setting": "[4]", "value": "Not Active"}, {"measurement": "AUC(0-t) at 6 h", "setting": "[5]", "value": 2030, "unit": "ng·h/mL"}, {"measurement": "Cmax", "setting": "[6]", "value": 393, "unit": "ng/mL"}, {"measurement": "Ki", "setting": "[1]", "value": 1.2, "unit": "nM"}, {"measurement": "Ki", "setting": "[7]", "value": 1.8, "unit": "nM"}, {"measurement": "Ki", "setting": "[8]", "value": 0.1, "unit": "nM"}, {"measurement": "Rb efflux", "setting": "[2]", "value": 70, "unit": "%"}]}
{"compound": "Fc1ccc2c(c1)nc(-c1ccccn1)n2-c1ccc(OCCCN2CCc3ccccc3C2)cc1", "values": [{"measurement": "Ki", "setting": "[1]", "value": 107, "unit": "nM"}, {"measurement": "Rb efflux", "setting": "[2]", "value": 94, "unit": "%"}]}
{"compound": "COC(=O)C1CCN(CCCOc2ccc(-n3c(-c4ccccn4)nc4cc(F)ccc43)cc2)CC1", "values": [{"measurement": "Ki", "setting": "[1]", "value": 16, "unit": "nM"}, {"measurement": "Rb efflux", "setting": "[2]", "value": 49, "unit": "%"}]}
{"compound": "CCOc1nc2cc(F)ccc2n1-c1ccc(OCCCN2CCCCC2)cc1", "values": [{"measurement": "Ki", "setting": "[1]", "value": 15, "unit": "nM"}]}
{"compound": "O=c1[nH]c2cc(F)ccc2n1-c1ccc(OCCCN2CCCCC2)cc1", "values": [{"measurement": "Ki", "setting": "[1]", "value": 8.7, "unit": "nM"}]}
{"compound": "NC(=O)C1CCCN(CCCOc2ccc(-n3c(-c4ccccn4)nc4cc(F)ccc43)cc2)C1", "note": "(stereo not drawn)", "values": [{"measurement": "Ki", "setting": "[1]", "value": 11, "unit": "nM"}]}
{"compound": "Fc1ccc2c(c1)nc(-c1ccccn1)n2-c1ccc(OCCCN2CCC(Cc3ccccc3)CC2)cc1", "values": [{"measurement": "Ki", "setting": "[1]", "value": 2, "unit": "nM"}]}
{"compound": "NC(=O)C1CCN(CCCOc2ccc(-n3c(-c4ccccn4)nc4cc(F)ccc43)cc2)CC1", "values": [{"measurement": "Ki", "setting": "[1]", "value": 20, "unit": "nM"}]}
{"compound": "Fc1ccc2c(c1)nc(-c1ccccn1)n2-c1ccc(OCCCN2CCSC2)cc1", "values": [{"measurement": "Ki", "setting": "[1]", "value": 20, "unit": "nM"}, {"measurement": "Rb efflux", "setting": "[2]", "value": 42, "unit": "%"}]}
{"compound": "C[C@@H]1CC[C@@H](C)N1CCCOc1ccc(-n2c(-c3ccccn3)nc3cc(F)ccc32)cc1", "values": [{"measurement": "Ki", "setting": "[1]", "value": 5.1, "unit": "nM"}]}
{"compound": "CNCCCOc1ccc(-n2c(-c3ccccn3)nc3cc(F)ccc32)cc1", "values": [{"measurement": "Ki", "setting": "[1]", "value": 101, "unit": "nM"}]}
{"compound": "CCSc1nc2cc(F)ccc2n1-c1ccc(OCCCN2CCCCC2)cc1", "values": [{"measurement": "Ki", "setting": "[1]", "value": 2.6, "unit": "nM"}]}
{"compound": "CN1CCCN(CCCOc2ccc(-n3c(-c4ccccn4)nc4cc(F)ccc43)cc2)CC1", "values": [{"measurement": "Ki", "setting": "[1]", "value": 3.6, "unit": "nM"}]}
{"compound": "CC1CC(C)CN(CCCOc2ccc(-n3c(-c4ccccn4)nc4cc(F)ccc43)cc2)C1", "note": "(stereo not drawn)", "values": [{"measurement": "Ki", "setting": "[1]", "value": 11, "unit": "nM"}]}
{"compound": "Fc1ccc2c(c1)nc(-c1ccccn1)n2-c1ccc(OCCCN2CCOCC2)cc1", "values": [{"measurement": "Ki", "setting": "[1]", "value": 3.4, "unit": "nM"}, {"measurement": "Rb efflux", "setting": "[2]", "value": 62, "unit": "%"}]}
{"compound": "CN1CCN(CCCOc2ccc(-n3c(-c4ccccn4)nc4cc(F)ccc43)cc2)CC1", "values": [{"measurement": "Ki", "setting": "[1]", "value": 13, "unit": "nM"}]}
